Furin inh = human furin inhibition; P09958; purified furin, fluorogenic substrate cleavage; inhibition, % at 20 µM or 30 µM; 220,000 compounds, 0.061% hits; in the data active = inhibition above about 25%
Thrombin inh = inhibitors of human thrombin | alpha-thrombin, Boc-VPR-AMC fluorogenic substrate cleavage | inhibition, % at 5 µM | 220,000 compounds, 0.26% hits;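 active = inhibition at or above 40%; inactive = inhibition below 40%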;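 also: 0% = enzyme with no compound and 100% = wells without enzyme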
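Material: human alpha-thrombin enzyme / Medium: pH 7.5 Tris (50 mM) with NaCl 150 mM, Tween 20 0.05% / Compound: single-point dosing at 5 µM, 0.2% DMSO / Incubation: enzyme reaction carried out at room temperature / Detection: AMC fluorescence, 355/460 nm / Read-out basis: percent inhibition scaled between no-compound controls and no-enzyme blanks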
FXIa inh 1536 = inhibitors of human coagulation factor XIa | P03951 | 220,000 compounds, 0.14% hits | purified FXIa, Boc-Glu-Ala-Arg-AMC fluorogenic substrate | inhibition, % at 5 µM;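 active = inhibition of at least 40%; inactive = inhibition below 40%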;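 also: fluorescence of freed AMC excited at 355 nm; 0% = enzyme without compound and 100% = no enzyme blank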
Calpain2 inh = inhibitors of pig calpain II; purified calpain II, fluorogenic peptide substrate, 30 min; inhibition, % at 16 µM; 220,000 compounds, 0.37% hits;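 active = inhibition above about 50%, limit read from the data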
FXIIa inh = inhibitors of human coagulation factor XIIa. inhibition, % at 5 µM. AID 800. P00748. 220,000 compounds, 0.3% hits. purified FXIIa, Boc-QGR-AMC fluorogenic substrate, 2 h; in the data active = inhibition above about 40%;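 also: 0% = enzyme with no compound and 100% = blank without enzyme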
KLK5 inh = inhibitors of human kallikrein 5. Q9Y337. recombinant hK5, fluorogenic AMC substrate cleavage. inhibition, % at 5 µM. 210,000 compounds, 0.59% hits;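 active = inhibition of 40% or more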;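 also: 0% = enzyme controls without compound and 100% = no-enzyme blanks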
Target sequence (Q9Y337 67-293 limits assumed): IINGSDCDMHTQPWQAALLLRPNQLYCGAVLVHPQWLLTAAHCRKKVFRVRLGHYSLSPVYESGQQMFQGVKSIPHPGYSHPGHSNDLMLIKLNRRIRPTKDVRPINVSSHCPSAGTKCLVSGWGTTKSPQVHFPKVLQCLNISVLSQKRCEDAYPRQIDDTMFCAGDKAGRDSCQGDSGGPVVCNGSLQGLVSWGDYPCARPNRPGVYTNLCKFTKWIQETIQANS
The depositor's hits bear a star; / = no result shown. Shown are actives, neighbours in structure and some others; about 1.4% of the full set was active somewhere.

SMILES	Furin inh	Thrombin inh	FXIa inh 1536	Calpain2 inh	FXIIa inh	KLK5 inh
O=C(NCCCCNC(=O)C(F)(F)F)C(F)(F)F	-20	0	-2	-14	0	-14
CC(C)CNC(=O)CN(C1CCCCC1)S(C)(=O)=O	-21	24	3	7	10	52*
COc1ccc(NC(=O)n2nc(OC(=O)c3cccs3)cc2N)cc1	-23	46*	18	3	19	7
O=C(Nc1nnc(-c2ccc(F)cc2)s1)Nc1ccccc1F	-18	-2	-1	-15	9	-2
Cc1ccc(N2CC(C)Cn3c2nc2c3c(=O)n(CC(=O)OCc3ccccc3)c(=O)n2C)cc1C (centres undefined)	-7	15	6	18	25	44*
O=C(NC1CC1)c1cc2c(F)cccc2s1	-30	5	-1	-21	10	1
CC(Nc1n[nH]c(=O)[nH]c1=O)C(=O)N/N=C/c1ccccc1 (centres undefined)	-24	0	-6	-6	11	-1
O=C(CSc1nc(-c2ccccc2)nc2c1Cc1ccccc1O2)Nc1ccc(C(=O)O)cc1	-30	-7	-5	43	4	-5
Cc1ccc2c(c1)[nH]c1c(=O)n(CCC3=CCCCC3)cnc12	-5	64*	-3	18	5	19
COc1ccc(C(=O)n2ccc(C)n2)cc1Br	-21	7	7	-1	19	70*
COC(=O)c1ccccc1NC(=O)Nc1cc(C)cc(C)n1	-27	-7	0	-49	-6	-11
CC(C)=CC1C(C(=O)Nc2ccc(Br)cn2)C1(C)C (centres undefined)	-30	13	-7	53*	3	-7
COc1ccc(NC(=O)c2ccc(=O)oc2)cc1	-12	-2	1	52*	14	-9
O=C1CCC([N+](=O)[O-])C(c2cccc(Br)c2)N1 (centres undefined)	-9	-4	3	1	8	-19
CCOC(=O)CSc1nnnn1-c1cccc2ccccc12	-13	19	14	17	3	57*
Cc1cc2c(C)ccc(C)c2nc1SCC(=O)c1cccs1	-25	7	3	51*	3	9
CCOC(=O)NC(=O)COC(=O)c1ccc(O)cc1	-23	1	4	-3	9	5
COc1ccc(C(=O)C(OC(=O)c2ccc(C)c(NC(C)=O)c2)c2ccccc2)cc1 (centres undefined)	-17	1	16	-21	19	3
N/C(=N\OC(=O)c1ccc(Cl)cc1Cl)c1ccccn1	-8	-4	31	17	29	53*
COc1ccccc1NC(=O)c1ccc(S(=O)(=O)N2CCOCC2)cc1	-7	1	0	15	15	-2
CNC(=O)CCCCC(=O)N/N=C/c1ccc(Cl)cc1Cl	-19	-7	-3	-19	-1	0
O=C(O)CCN1C(=O)C2C3c4ccccc4C(c4ccccc43)C2C1=O (centres undefined)	-20	1	3	-5	7	4
COc1ccc(-c2nc(CSCC(=O)N3CCN(C4CCCCC4)CC3)c(C)o2)cc1OC	-10	/	/	/	/	/
Cc1cccc(OCCCSc2nc3ccc(C)cc3[nH]2)c1	5	10	-14	71*	0	-15
CC1=NN(C(C#N)c2ccc(F)cc2)C(C)(C)C1 (centres undefined)	-22	-10	-1	5	5	/
SMILES	Furin inh	Thrombin inh	FXIa inh 1536	Calpain2 inh	FXIIa inh	KLK5 inh
CCCCOc1ccc(C(=O)N/C(=C\c2cccc([N+](=O)[O-])c2)C(=O)OCCC)cc1	-18	-9	3	14	14	-3
COc1cc(NC(=O)CN(c2cc(C)cc(C)c2)S(=O)(=O)c2c(C)noc2C)cc(OC)c1	-12	-3	5	-5	13	-5
CCOC(=O)c1cnc(-c2ccccc2)nc1Oc1ccc(Cl)c(Cl)c1	-17	28	7	22	5	65*
CC1(C)CC(=O)C(C=Nc2cccnc2)=C(O)C1	41*	1	-4	30	1	1
CCN(CC(=O)Nc1cc(C)nn1-c1nc(C)cc(C)n1)Cc1ccccc1	-16	-6	-2	8	2	-11
O=C(Nc1scc(-c2ccccc2)c1C(=O)O)c1ccco1	3	50*	11	6	26	59*
Cc1cc(F)ccc1S(=O)(=O)Nc1ccccc1C(=O)Nc1ncn[nH]1	-4	3	0	-176	-2	1
CC1=C(C(=O)OCCOc2ccccc2)C(c2ccsc2)NC(=O)N1C (centres undefined)	-18	8	54*	31	38	34
Cc1nn(C)c(C)c1C1Nc2ccccc2C(=O)N1O (centres undefined)	-9	1	-1	5	11	-5
COc1ccc(CNc2nc(NCc3ccc(OC)cc3)c3[nH]cnc3n2)cc1	-18	-9	-3	-11	3	-2
O=C(CN1CCOCC1)N1CCc2ccccc2C(c2ccccc2)C1 (centres undefined)	-22	20	10	3	-2	73*
O=C1NC(=S)S/C1=C\c1ccc(SCc2ccco2)o1	-2	-2	1	52*	-5	-46
O=C(Nc1nnc(-c2ccccc2)s1)c1cc(S(=O)(=O)N2CCOCC2)c(Cl)cc1Cl	-9	4	25	21	41*	5
CC(=O)NN1C(=O)/C(=C\c2ccccc2)SC1=S	6	3	-3	/	-1	89*
O=C(NCc1cccc(Cl)c1)c1cccc(C(F)(F)F)c1	-19	-1	5	14	10	-22
Cc1cc(C(=O)Nc2ccc(N3CCOCC3)cc2)c2ccccc2n1	-17	0	11	11	44*	1
Cn1c2c(c(=O)n(C)c1=O)C(CC(=O)Nc1ccccc1)C(=O)N2 (centres undefined)	22	12	-5	92*	15	7
O=C(Cn1cnc2ccccc21)N/N=C/c1ccccn1	-11	-5	15	21	10	-70
COc1cccc(C(=O)N2CCN(Cc3ccccc3[N+](=O)[O-])CC2)c1	-16	-9	-5	3	-1	-18
CCCCC(=O)Nc1nc2c(OC)cc([N+](=O)[O-])cc2s1	-17	-2	0	20	/	4
C#CCSc1nncn1C(=O)/C=C/c1ccccc1	-21	90*	30	13	31	35
Nc1c(S(=O)(=O)c2ccccc2)nnn1-c1ccccc1	-20	4	11	-9	18	2
Cc1ccccc1Cn1c(=O)n(CCC(=O)NCc2ccc3c(c2)OCO3)c(=O)c2ccccc21	-6	0	5	20	6	0
COC(=O)c1cccc(NC(N)=S)c1	-25	-3	0	-1	/	4
Cc1ccc(-c2noc(CN(C(=O)CCCN3C(=O)c4ccccc4C3=O)C(C)C)n2)cc1	12	/	/	/	/	/
NC(=O)c1ccsc1NC(=O)CSc1nnc(C2CC2)n1Cc1ccccc1	-12	59*	10	-1	16	48*
Cc1ccc(C(=O)Oc2cccc(-n3cnnn3)c2)cc1	-8	-10	3	62*	8	0

Screens: PubChem BioAssay, several laboratories
